The values that follow come from ChEMBL document CHEMBL3414437, “Synthesis of CDDO-amino acid-nitric oxide donor trihybrids as potential antitumor agents against both drug-sensitive and drug-resistant colon cancer” (J Med Chem, 2015).

For data set [1], the system named is Mus musculus. In words: Toxicity in nude BALB/c mouse xenografted with FU-resistant human HCT8 cells assessed as abnormal weight changes in lung at 59.4 umol/kg administered as via oral gavage daily for 21 days. The format is organism-based, HCT-8. The note with it: in vivo, 504 h. The procedure, abridged:
(§1)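 Male BALB/c nude mice, 6-8 weeks old, inoculated s.c. in right flank with HCT-8/5-FU cells (2 × 10^6/mouse). Once tumors reached 180-200 mm3 (9-11 days post-implantation), mice were randomized and dosed by gavage daily for 21 consecutive days in cremophor-EL/DMSO/PBS (1:1:8) (vehicle alone 0.2 mL). Body weights recorded on day 1 and day 21. Organ size, color and weights were inspected for liver, kidney, lung and heart. n = 8 per group; mean ± SD.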

Data set [2] has as its system Mus musculus. As to the kind of experiment: Toxicity in nude BALB/c mouse xenografted with FU-resistant human HCT8 cells assessed as abnormal color changes in heart at 59.4 umol/kg administered as via oral gavage daily for 21 days. The conditions noted are these: in vivo, 504 h. The format is organism-based, HCT-8. In a few lines:
(§2)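 Male BALB/c nude mice aged 6-8 weeks, implanted s.c. in the right flank with HCT-8/5-FU cells (2 × 10^6). Once tumors reached 180-200 mm3 (days 9-11), randomized to daily gavage for 21 days in cremophor-EL/DMSO/PBS (1:1:8), 0.2 mL. At the end, liver, kidney, lung and heart checked for size, colour and weight. n = 8 per group.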
Background: Xenograft models place foreign cells or tissue in a host animal.

For data set [3], the system named is HCT-8. As to the kind of experiment: Inhibition of P-gp protein expression in FU-resistant human HCT8 cells at 1 uM incubated for 24 hrs by Western blotting method. The format is functional, cell-based. In a few lines:
(§3)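 Cells (1 x 10^6) grown 24 h in 6 cm dishes, then exposed in duplicate for 24 h to 0.25, 0.5 or 1 µM compound, with or without PTIO. Lysates (20 µg/lane) were run on 7.5% SDS-PAGE, blotted to PVDF and blocked in 5% milk. HRP secondaries with ECL detection; bands quantified by densitometry against β-actin or GAPDH. Three separate experiments, mean ± SD.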
Background: Immunoblotting shows a protein as a band on a membrane.

The subject of data set [4] is HCT-8. In words: (§4) Antiproliferative activity against human HCT8 cells assessed as inhibition of cell proliferation at 1 uM after 72 hrs by MTT assay. The format is functional. The procedure, abridged: (§5)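 Cells grown in DMEM with 10% FBS and exposed to compound at 1 µM for 72 h. Proliferation measured by MTT at 570 nm and expressed as % inhibition versus untreated cells. Mean ± SD of three independent experiments.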
A general note: Tetrazolium dyes change colour on reduction, which living cells bring about.

Data set [5] concerns the target Signal transducer and activator of transcription 3 (Homo sapiens) (UniProt P40763). As to the kind of experiment: Inhibition of STAT3 protein phosphorylation in FU-resistant human HCT8 cells at 1 uM incubated for 24 hrs by Western blotting method. The conditions noted are these: HCT-8. The data set is classed as cell-based. The procedure, abridged: as §3
Data set [6] addresses Multidrug resistance-associated protein 1 (Homo sapiens, UniProt P33527). In words: Induction of nitrosylation of MRP1 protein in FU-resistant human HCT8 cells at 1 uM incubated for 24 hrs by Western blotting method. The data set is classed as cell-based. The conditions noted are these: hct-8, 24 h. The procedure, abridged:
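HCT-8/5-FU cells (1 × 10^6) treated in duplicate for 24 h with 0.25, 0.5 or 1 µM test compound or 1 µM reference, with or without PTIO. Lysates immunoprecipitated overnight at 4 °C with anti-nitrotyrosine antibody on protein G beads. Eluates blotted with specific anti-Pgp, anti-MRP1 or anti-BCRP antibodies and quantified by densitometry. Mean ± SD of three experiments.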

The subject of data set [7] is Mus musculus. In words: Toxicity in nude BALB/c mouse xenografted with FU-resistant human HCT8 cells assessed as abnormal color changes in kidney at 59.4 umol/kg administered as via oral gavage daily for 21 days. The conditions noted are these: in vivo, 504 h. The data set is classed as organism-based, HCT-8. In a few lines:
as §2

For data set [8], the system named is HCT-8. In words: Induction of nitric oxide release in human HCT8 cells at 150 uM incubated for 150 mins after 150 mins of pre-treatment with 0.75 uM to 192 uM pepT1 substrate Gly-Sar by Griess assay. The format is functional, cell-based. The procedure, abridged: (§6)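 Cells pretreated with Gly-Sar (0.75–192 µM, nine levels) for 150 min, then given compound at 150 µM for 150 min. Intracellular nitrite in lysates measured with Griess reagent (10 min, 37 °C, 540 nm) against a sodium nitrite standard curve. Mean ± SD of three experiments.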

Data set [9] concerns Mus musculus. As to the kind of experiment: Toxicity in nude BALB/c mouse xenografted with FU-resistant human HCT8 cells assessed as abnormal size changes in kidney at 17.8 to 35.7 umol/kg administered as via oral gavage daily for 21 days. The data set is classed as organism-based, HCT-8. The note with it: in vivo, 504 h. In a few lines: as §2
For data set [10], the system named is Mus musculus. In words: Toxicity in nude BALB/c mouse xenografted with FU-resistant human HCT8 cells assessed as abnormal weight changes in liver at 17.8 to 35.7 umol/kg administered as via oral gavage daily for 21 days. The note with it: in vivo, 504 h. The format is organism-based, HCT-8. The procedure, abridged: as §2
Data set [11] concerns HCT-8. As to the kind of experiment: Induction of nitric oxide release in human HCT8 cells at 100 uM incubated for 150 mins by Griess assay. The format is functional, cell-based. The procedure, abridged: (§7)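 Cells (1 × 10^6/well) treated in triplicate with compound at 100 µM for 150 min. Lysates mixed with Griess reagent for 10 min at 37 °C and read at 540 nm. Nitrite quantified from a sodium nitrite standard curve; 0.4% DMSO-treated cells served as background. Mean ± SD of three experiments.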

Data set [12] in a line: Antitumor activity against FU-resistant human HCT8 cells xenografted in nude BALB/c mouse assessed as reduction in tumor weight at 35.7 umol/kg administered as via oral gavage daily for 21 days. The data set is classed as functional. The conditions noted are these: HCT-8, po, 504 h. In a few lines: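 Male BALB/c nude mice, 6–8 weeks old, inoculated s.c. in the right flank with HCT-8/5-FU cells (2 × 10^6). Once tumors reached 180–200 mm3 (days 9–11), mice were randomized (n = 8) to daily oral gavage for 21 days in cremophor-EL/DMSO/PBS (1:1:8). Tumor volume = W2(L/2), caliper-measured every other day, blinded; tumors weighed at end.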

Data set [13] concerns the target RAC-alpha serine/threonine-protein kinase (Homo sapiens) (UniProt P31749). In words: Inhibition of AKT protein phosphorylation in FU-resistant human HCT8 cells at 0.25 to 1 uM incubated for 24 hrs by Western blotting method. The format is cell-based. The conditions noted are these: HCT-8. In a few lines: as §3
Data set [14] relates to HCT-8. As to the kind of experiment: Induction of nitric oxide release in 5-FU resistant human HCT8 cells at 100 uM incubated for 150 mins by Griess assay. The data set is classed as functional, cell-based. In a few lines: as §7
The test system of data set [15] is Mus musculus. In words: Toxicity in nude BALB/c mouse xenografted with FU-resistant human HCT8 cells assessed as body weight level at 35.7 umol/kg administered as via oral gavage daily for 21 days (reference value: 21.1 +/- 1.5 g). The conditions noted are these: in vivo, 504 h. The data set is classed as organism-based, HCT-8. In a few lines:
as §1

The test system of data set [16] is HCT-8. As to the kind of experiment: Antiproliferative activity against human HCT8 cells assessed as inhibition of cell proliferation at 0.25 uM dosed 1 hr after NO scavenger carboxy-PTIO treatment and measured after 24 hrs by MTT assay. The data set is classed as functional.
Data set [17] is described as follows: as §4. The data set is classed as functional. The conditions noted are these: HCT-8, 72 h, read-out: GI. In a few lines:
as §5

The target in data set [18] is Signal transducer and activator of transcription 3 (Homo sapiens) (UniProt P40763). As to the kind of experiment: Inhibition of STAT3 protein phosphorylation in FU-resistant human HCT8 cells at 0.25 to 1 uM incubated for 24 hrs by Western blotting method. The format is cell-based. The note with it: HCT-8. In a few lines:
as §3

The subject of data set [19] is Mus musculus. In words: Toxicity in nude BALB/c mouse xenografted with FU-resistant human HCT8 cells assessed as abnormal weight changes in kidney at 17.8 to 35.7 umol/kg administered as via oral gavage daily for 21 days. The data set is classed as organism-based, HCT-8. The conditions noted are these: in vivo, 504 h. In a few lines: as §2
Data set [20] deals with Mus musculus. As to the kind of experiment: Toxicity in nude BALB/c mouse xenografted with FU-resistant human HCT8 cells assessed as abnormal weight changes in lung at 17.8 to 35.7 umol/kg administered as via oral gavage daily for 21 days. The data set is classed as organism-based, HCT-8. The note with it: in vivo, 504 h. In a few lines: as §1
Data set [21] concerns HCT-8. As to the kind of experiment: Induction of nitric oxide release in 5-FU resistant human HCT8 cells at 150 uM incubated for 150 mins after 150 mins of pre-treatment with 0.75 uM to 192 uM pepT1 substrate Gly-Sar by Griess assay. The data set is classed as functional, cell-based. In a few lines:
as §6

Activity calls are given as the source filed them. The calls are words filed in the database; no cut-off is given here.

Chain of Signal transducer and activator of transcription 3 (Homo sapiens) (P40763 whole entry): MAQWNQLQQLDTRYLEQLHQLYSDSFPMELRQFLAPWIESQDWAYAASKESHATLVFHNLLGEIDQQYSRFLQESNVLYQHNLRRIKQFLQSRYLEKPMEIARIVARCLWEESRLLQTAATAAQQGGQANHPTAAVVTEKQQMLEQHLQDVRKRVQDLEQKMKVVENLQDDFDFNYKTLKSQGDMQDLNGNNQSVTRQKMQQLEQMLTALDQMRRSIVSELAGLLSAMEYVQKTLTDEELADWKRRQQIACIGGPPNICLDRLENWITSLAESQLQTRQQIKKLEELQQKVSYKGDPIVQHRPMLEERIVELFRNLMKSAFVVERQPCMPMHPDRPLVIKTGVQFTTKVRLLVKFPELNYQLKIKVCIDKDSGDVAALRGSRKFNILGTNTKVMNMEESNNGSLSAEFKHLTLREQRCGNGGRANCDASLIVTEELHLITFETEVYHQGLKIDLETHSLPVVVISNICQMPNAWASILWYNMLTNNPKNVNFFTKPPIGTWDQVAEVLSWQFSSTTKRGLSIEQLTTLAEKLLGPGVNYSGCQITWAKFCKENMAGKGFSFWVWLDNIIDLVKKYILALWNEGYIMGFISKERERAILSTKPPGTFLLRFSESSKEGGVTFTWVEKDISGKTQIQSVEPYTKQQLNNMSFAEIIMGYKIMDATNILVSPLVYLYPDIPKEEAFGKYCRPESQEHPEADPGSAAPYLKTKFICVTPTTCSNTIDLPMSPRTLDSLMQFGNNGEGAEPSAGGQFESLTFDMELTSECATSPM
Chain of RAC-alpha serine/threonine-protein kinase (Homo sapiens) (P31749 whole entry): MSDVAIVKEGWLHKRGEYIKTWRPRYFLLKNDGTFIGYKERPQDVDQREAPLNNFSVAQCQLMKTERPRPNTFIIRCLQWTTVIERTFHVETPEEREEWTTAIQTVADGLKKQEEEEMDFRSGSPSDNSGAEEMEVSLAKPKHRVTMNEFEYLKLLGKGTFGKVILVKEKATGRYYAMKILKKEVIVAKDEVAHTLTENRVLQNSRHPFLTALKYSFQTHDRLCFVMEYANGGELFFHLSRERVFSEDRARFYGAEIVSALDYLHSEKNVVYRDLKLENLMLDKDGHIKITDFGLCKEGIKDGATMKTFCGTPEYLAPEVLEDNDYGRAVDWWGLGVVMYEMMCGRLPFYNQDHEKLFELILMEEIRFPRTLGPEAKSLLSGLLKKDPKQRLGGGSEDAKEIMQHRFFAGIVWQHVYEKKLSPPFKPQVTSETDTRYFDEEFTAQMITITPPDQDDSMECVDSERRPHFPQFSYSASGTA
Chain of Multidrug resistance-associated protein 1 (P33527 whole entry): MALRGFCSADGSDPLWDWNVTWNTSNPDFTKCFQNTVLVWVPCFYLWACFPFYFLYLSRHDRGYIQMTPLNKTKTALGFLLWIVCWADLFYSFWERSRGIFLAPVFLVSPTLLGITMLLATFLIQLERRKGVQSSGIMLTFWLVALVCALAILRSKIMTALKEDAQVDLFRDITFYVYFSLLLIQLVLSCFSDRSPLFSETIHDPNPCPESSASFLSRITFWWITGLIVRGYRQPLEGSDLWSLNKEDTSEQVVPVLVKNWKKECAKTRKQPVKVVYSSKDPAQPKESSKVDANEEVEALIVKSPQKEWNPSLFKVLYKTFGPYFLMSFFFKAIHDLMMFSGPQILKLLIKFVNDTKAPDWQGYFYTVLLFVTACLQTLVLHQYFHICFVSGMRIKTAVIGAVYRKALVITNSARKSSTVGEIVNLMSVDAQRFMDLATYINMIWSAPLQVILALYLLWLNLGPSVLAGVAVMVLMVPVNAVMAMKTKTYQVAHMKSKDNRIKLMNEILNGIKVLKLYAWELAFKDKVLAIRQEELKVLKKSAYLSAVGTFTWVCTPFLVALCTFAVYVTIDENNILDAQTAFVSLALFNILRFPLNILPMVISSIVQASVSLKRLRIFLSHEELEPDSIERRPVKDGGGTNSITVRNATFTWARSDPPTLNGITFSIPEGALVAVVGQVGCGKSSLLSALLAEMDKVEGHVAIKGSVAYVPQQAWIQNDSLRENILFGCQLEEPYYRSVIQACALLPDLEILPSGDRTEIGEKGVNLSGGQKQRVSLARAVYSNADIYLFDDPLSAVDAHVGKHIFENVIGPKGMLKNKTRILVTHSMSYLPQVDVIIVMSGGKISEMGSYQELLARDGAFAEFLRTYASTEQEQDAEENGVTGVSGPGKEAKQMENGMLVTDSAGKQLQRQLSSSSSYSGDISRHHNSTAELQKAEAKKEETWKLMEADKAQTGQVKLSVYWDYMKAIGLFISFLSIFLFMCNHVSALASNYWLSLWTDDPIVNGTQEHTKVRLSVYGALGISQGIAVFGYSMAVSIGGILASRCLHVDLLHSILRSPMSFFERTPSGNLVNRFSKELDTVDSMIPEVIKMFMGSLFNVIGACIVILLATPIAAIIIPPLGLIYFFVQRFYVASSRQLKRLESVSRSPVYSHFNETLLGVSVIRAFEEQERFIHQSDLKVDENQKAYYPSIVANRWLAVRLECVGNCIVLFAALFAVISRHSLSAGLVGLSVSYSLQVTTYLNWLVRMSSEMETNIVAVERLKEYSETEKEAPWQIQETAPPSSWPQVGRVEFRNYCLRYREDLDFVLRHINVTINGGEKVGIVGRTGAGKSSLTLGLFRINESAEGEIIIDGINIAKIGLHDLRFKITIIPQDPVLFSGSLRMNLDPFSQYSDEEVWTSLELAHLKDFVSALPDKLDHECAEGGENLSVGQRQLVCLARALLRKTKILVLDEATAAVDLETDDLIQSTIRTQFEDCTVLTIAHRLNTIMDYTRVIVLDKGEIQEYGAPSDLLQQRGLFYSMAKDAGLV

Turning to `COC(=O)[C@]12CCC(C)(C)C[C@H]1[C@H]1C(=O)C=C3[C@@]4(C)C=C(C#N)C(=O)C(C)(C)[C@@H]4CC[C@@]3(C)[C@]1(C)CC2` [BARDOXOLONE METHYL], the Activity entry is given as “Non-toxic” in the data set with Mus musculus [1], “Non-toxic” in the data set on Mus musculus [2], “Not Active” in [6] and “Non-toxic” in the data set on Mus musculus [7]. Further, in the data set with HCT-8 [3], the inhibition entry is “inactive”. Further, the “growth inhibition (GI)” value in the data set with HCT-8 [4] is “Active”. In data set [5], the inhibition result is “Active”.
For orientation: inhibition in vivo means the share of the control response that was lost under treatment. `CC1(C)CC[C@]2(C(=O)NCC(=O)OCC#CCOc3no[n+]([O-])c3S(=O)(=O)c3ccccc3)CC[C@]3(C)[C@H](C(=O)C=C4[C@@]5(C)C=C(C#N)C(=O)C(C)(C)[C@@H]5CC[C@]43C)[C@@H]2C1`: the result in the data set with HCT-8 [8] and in the data set with HCT-8 [21] was inactive. Moreover, the Activity result in the data set with Mus musculus [9] is reported as “Non-toxic”; in the data set on Mus musculus [10], “Non-toxic”; in the data set with Mus musculus [15], 16.7 g; in the data set on Mus musculus [19], “Non-toxic”; with Mus musculus [20], “Non-toxic”. Moreover, the outcome in the data set on HCT-8 [11] and in the data set on HCT-8 [14] was Active. The inhibition in vivo at 35.7 µmol/kg in data set [12] came out at 60.8%. Also, the inhibition entry in [13] and in data set [18] was “Dose-dependent effect” throughout. Besides, the inhibition result in the data set on HCT-8 [16] is “inactive”. Besides, the inhibition of growth at 1 µM in data set [17] is above 90%.
